This note sets out measurements from ChEMBL document CHEMBL4270592, “8-Aryl-6-chloro-3-nitro-2-(phenylsulfonylmethyl)imidazo[1,2-a]pyridines as potent antitrypanosomatid molecules bioactivated by type 1 nitroreductases” (Eur J Med Chem, 2018).

A short description of data set [1]: Electrochemical behavior of the compound assessed as redox potential corrected toward normal hydrogen electrode by cyclic voltammetry. In kind it is physicochemical.
Data set [2] can be described thus: Selectivity index, ratio of CC50 for human HepG2 cells to IC50 for trypomastigote stage of Trypanosoma brucei brucei AnTat 1.9. It counts as toxicity. Particulars: read-out: Ratio CC50/IC50.
The nature of data set [3]: Substrate activity at recombinant type-1 nitroreductase in bloodstream form of Trypanosoma brucei brucei S427 assessed as inhibition of parasite growth after 72 hrs. The method in brief:
(§1)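 Bloodstream-form T. brucei single marker S427 (T7RPOL TETR NEO) cultured at 37 °C in HMI9-T with 2.5 µg/mL G418. NTR1-overexpressing line kept in 2.5 µg/mL phleomycin and induced with 1 µg/mL tetracycline 48 h before the assay. Triplicate cultures seeded at 1×10^5 cells/mL with inhibitor; cell densities counted after 72 h to give EC50.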

In data set [4] the test system is Trypanosoma brucei brucei. The data set is described as follows: […] activity against wild type bloodstream form of Trypanosoma brucei brucei S427 after 72 hrs. The conditions noted are these: S427, 72 h. In kind it is functional, organism-based. The method in brief: as §1
Data set [5] has as its system Trypanosoma brucei brucei. Put plainly: Selectivity ratio of IC50 for wild type bloodstream form of Trypanosoma brucei brucei S427 to substrate activity at recombinant type-1 nitroreductase in bloodstream form of Trypanosoma brucei brucei S427. The method in brief: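 Bloodstream-form single-marker S427 grown at 37 °C in HMI9-T with 2.5 µg/mL G418. The NTR1-overexpressing line was also given 2.5 µg/mL phleomycin and induced with 1 µg/mL tetracycline 48 h before assay. Triplicate cultures seeded at 1×10^5 cells/mL with inhibitor; cell densities determined after 72 h to give EC50 for wild-type and NTR1 lines.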

In data set [6] the test system is Trypanosoma brucei brucei. Put plainly: Antitrypanosomal activity against trypomastigote stage of Trypanosoma brucei brucei AnTat 1.9 assessed as decrease in parasite viability after 69 hrs by Alamar blue assay. In kind it is functional, organism-based. The conditions noted are these: AnTat 1.9, 69 h. The essentials:
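AnTat 1.9 in MEM with Earle's salts plus 0.5 mM mercaptoethanol, 1.5 mM L-cysteine, 0.05 mM bathocuproine sulfate and 20% heat-inactivated horse serum, 37 °C, 5% CO2. Seeded 2000 parasites/100 µL with compounds in DMSO, in duplicate, 69 h, then Alamar Blue for 5 h.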
For orientation: Resazurin is reduced to fluorescent resorufin, in cell work by metabolically active cells.

The test system of data set [7] is Leishmania infantum. The data set is described as follows: Antileishmanial activity against axenic amastigote stage of Leishmania infantum assessed as inhibition of parasite metabolic activity after 48 hrs by luciferase reporter gene based luminescence assay. It counts as functional, organism-based. The essentials: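 L. infantum promastigotes in log phase switched to RPMI 1640 pH 5.4 for 24 h at 24 °C, then 24 h at 37 °C to give axenic amastigotes. Seeded at 2.106 parasites/mL with compounds in DMSO (final <0.5% v/v), in duplicate, 48 h at 37 °C. Wells checked for precipitate, luciferase luminescence read, IC50 by non-linear regression as mean.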
On the technique in general: Reporter assays use an easily measured gene product as a stand-in for the process of interest.

A short description of data set [8]: Selectivity index, ratio of CC50 for human HepG2 cells to IC50 for axenic amastigote stage of Leishmania infantum. In kind it is toxicity. The conditions noted are these: read-out: Ratio CC50/IC50.
Data set [9] has as its system HepG2. The data set is described as follows: Cytotoxicity against human HepG2 cells assessed as reduction in cell viability after 72 hrs by MTT assay. It counts as cell-based. Particulars: hepg2, 72 h. The essentials:
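HepG2 cells in RPMI with 10% FCS, L-glutamine and penicillin/streptomycin, 37 °C, 6% CO2. After 24 h, compounds in DMSO (final <0.5% v/v) added for 72 h, in duplicate. Precipitate checked, MTT (0.5 mg/mL) 2 h, formazan dissolved in DMSO, A570 with 630 nm reference. Viability as % of untreated control; CC50 from dose-response curve; doxorubicin positive control.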
A general note: Formazan colour is commonly taken as a measure of viable cells.

Data set [10] is described as follows: Substrate activity at recombinant type-1 nitroreductase in promastigote stage of Leishmania donovani MHOM/SD/62/1S-CL2D LdBOB assessed as inhibition of parasite growth after 72 hrs by resazurin dye based assay. The method in brief: (§2)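 Clonal L. donovani LdBOB promastigotes grown at 26 °C in modified M199. NTR1 and NTR2 overexpressers kept in nourseothricin 100 µg/mL. Triplicate 10 mL cultures seeded at 5×10^4 parasites/mL with drug for 72 h. Aliquots received 50 µM resazurin, read by fluorescence (ex 528/em 590 nm) after 4 h. Background-corrected 2-parameter fit gave EC50; at least two repeats, mean ± SD.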

Data set [11] in a line: Selectivity index, ratio of CC50 for human HepG2 cells to IC50 for promastigote stage of Leishmania donovani MHOM/IN/00/DEVI. In kind it is toxicity. Particulars: read-out: Ratio CC50/IC50.
The nature of data set [12]: Substrate activity at recombinant nitroreductase 2 in promastigote stage of Leishmania donovani MHOM/SD/62/1S-CL2D LdBOB assessed as inhibition of parasite growth after 72 hrs by resazurin dye based assay. The essentials:
as §2

Data set [13] can be described thus: Selectivity ratio of IC50 for wild type promastigote stage of Leishmania donovani MHOM/SD/62/1S-CL2D LdBOB to substrate activity at recombinant type-1 nitroreductase in promastigote stage of Leishmania donovani MHOM/SD/62/1S-CL2D LdBOB. In kind it is toxicity. The method in brief:
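LdBOB promastigotes grown at 26 °C in modified M199. NTR1- and NTR2-overexpressing lines were kept with 100 µg/mL nourseothricin. Triplicate 10 mL cultures seeded at 5×10^4 parasites/mL with drug for 72 h. Aliquots given 50 µM resazurin, fluorescence (ex 528/em 590 nm) read after 4 h. EC50 from a background-corrected 2-parameter fit; at least two repeats, mean plus SD.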

Data set [14] relates to Leishmania donovani. Put plainly: Antileishmanial activity against wild type promastigote stage of Leishmania donovani MHOM/SD/62/1S-CL2D LdBOB after 72 hrs by resazurin dye based assay. In kind it is functional, organism-based. The method in brief:
as §2

For data set [15], the system named is THP-1. Put plainly: (§3) Cytotoxicity against human THP1 cells assessed as reduction in cell viability after 72 hrs by MTT assay. It counts as cell-based. The conditions noted are these: thp-1, 72 h. The essentials:
(§4)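 THP1 cells in complete RPMI with PMA (final 50 ng/mL) at 10⁶ cells/mL, differentiated 48 h. Compounds in DMSO (final <0.5% v/v) then added for 72 h at 37 °C. MTT (0.5 mg/mL in FCS-free medium) 2 h, formazan dissolved in DMSO, A570 with 630 nm reference. Viability as % of untreated control; CC50 from dose-response curve; doxorubicin positive control.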

Data set [16] deals with Leishmania donovani. Put plainly: Antileishmanial activity against intramacrophage amastigote stage of Leishmania donovani infected in human THP1 cells after 120 hrs by Giemsa staining based microscopy. Particulars: THP-1, 120 h. In kind it is functional, organism-based. The method in brief:
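THP-1 cells differentiated with PMA (final 50 ng/mL) for 48 h at 37 °C, 6% CO2. Infected 10:1 with L. donovani promastigotes acidified 24 h at 27 °C in Schneider 20% FCS pH 5.4. After 24 h, compounds added in duplicate (DMSO <0.5% v/v) for 120 h.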

Data set [17] is described as follows: Selectivity index, ratio of CC50 for human HepG2 cells to IC50 for intramacrophage amastigote stage of Leishmania donovani infected in human THP1 cells. In kind it is toxicity, cell-based. Particulars: read-out: Ratio CC50/IC50.
The test system of data set [18] is Leishmania donovani. Put plainly: Antileishmanial activity against promastigote stage of Leishmania donovani MHOM/IN/00/DEVI assessed as inhibition of parasite metabolic activity after 72 hrs by MTT assay. In kind it is functional, organism-based. The essentials:
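MHOM/IN/00/DEVI log-phase promastigotes in Schneider's medium with 20% FCS, 2 mM L-glutamine and antibiotics. Seeded at 10⁶ parasites/mL with compounds in DMSO (final <0.5% v/v), in duplicate, 72 h at 27 °C. MTT added for 4 h, stopped with 50% isopropanol–10% SDS, A570 read. IC50 by nonlinear regression, mean of three independent experiments.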

Data set [19] in a line: as §3. It counts as cell-based, THP-1. The conditions noted are these: THP1 cells. The method in brief: as §4

Molecules are shown by their SMILES.

What is called IC50 is the point on the concentration scale where inhibition reaches its midpoint. The term CC50 denotes the concentration giving 50% cytotoxicity.

For `O=[N+]([O-])c1c(CS(=O)(=O)c2ccccc2)nc2c(-c3ccccc3CO)cc(Cl)cn12`, the Activity in data set [1] was -0.7 V. Besides, the selectivity ratio was 550 in data set [2] and < 8.8 in data set [8]. The IC50 was 0.19 µM in [3], 0.39 µM in [4], 0.16 µM in data set [6] and > 10 µM in [7]. For the same molecule, the Ratio IC50 in [5] worked out at 2. The CC50 in data set [9] is 88 µM.
As to `O=[N+]([O-])c1c(CS(=O)(=O)c2ccccc2)nc2c(-c3ccncc3)cc(Cl)cn12`, in [1], the Activity is -0.64 V. The selectivity ratio in data set [2] was > 200; in data set [11], > 41.7; in data set [17], > 21.7; in [8], > 16.7. In addition, the IC50 was determined as 0.04 µM in data set [10]; 2 µM in data set [12]; 1.5 µM in data set [14]; 2.3 µM in data set [16]; 0.25 µM in [6]; 3 µM in data set [7]. Moreover, the IC50 in [18] is 1.2 µM. Besides, the Ratio IC50 in data set [13] was 20 to 40. The half-maximal cytotoxic concentration (CC50) is > 25 µM in data set [15] and > 50 µM in [9].
For the molecule `O=[N+]([O-])c1c(CS(=O)(=O)c2ccccc2)nc2c(-c3cccc(CO)c3)cc(Cl)cn12`, the Activity in data set [1] is given as -0.7 V. The selectivity ratio in data set [2] was > 167; in [11], > 19.2; in [8], > 17.9. The half-inhibitory concentration (IC50) is 0.07 µM in [10]; 1.9 µM in data set [12]; 1.4 µM in [14]; > 10 µM in data set [16]; 0.15 µM in data set [6]; 1.3 µM in [18]. In [13], the Ratio IC50 is 20 to 40. Also, the CC50 in [15] was > 15 µM; in data set [9], > 25 µM.
For `CC1CS(=O)(=O)CCN1/N=C/c1ccc([N+](=O)[O-])o1` (centres undefined) [NIFURTIMOX], the results for the 50% inhibitory concentration (IC50) in data set [3] and in [4] were 0.6 µM and 1.87 µM, respectively.
As for `CSc1ccc(OCc2ncc([N+](=O)[O-])n2C)cc1` [FEXINIDAZOLE], the Activity in [1] was -0.83 V. Besides, the selectivity ratio in data set [2] is > 333; in [11] it was > 167; in [17], > 50; in data set [8] it was > 58.8. For the same molecule, the CC50 at 72 h in data set [19] turned out to be 3.6 µM. In addition, the IC50 in data set [16] is > 50 µM; in data set [6], 0.6 µM; in [18] it was 1.2 µM. Also, in data set [9], the CC50 is > 200 µM.
